Laboratory results reported in ChEMBL document CHEMBL3414471 (J Med Chem, 2015).
pEC50, pIC50: −log10 of the molar value. Active and inactive are the calls of the source. The calls are words filed in the database; no cut-off is given here.

Legend:
[1] = target: T1, 5-hydroxytryptamine receptor 2A (Homo sapiens, UniProt P28223); assay: Agonist activity at human 5-HT2A receptor expressed in HEK293 cells assessed as calcium flux at 10 uM by FLIPR assay; type: functional, cell-based
Procedure, shortened: (§1)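 Flp-In-293 cells stably expressing human 5-HT2A, 5-HT2B or 5-HT2C-INI, grown in DMEM with 10% dialyzed FBS, then plated for 24 h in 1% dialyzed FBS. Cells were loaded 1 h at 37 °C with calcium dye in Hepes-buffered HBSS, pH 7.40, containing 2.5 mM probenecid. FLIPR read 10 s baseline, then 120 s after drug addition.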

[2] = target: T2, 5-hydroxytryptamine receptor 2B (Homo sapiens, UniProt P41595); assay: Agonist activity at human 5-HT2B receptor expressed in HEK293 cells assessed as calcium flux by FLIPR assay relative to 5-HT; type: functional, cell-based
T2 sequence (P41595 whole entry): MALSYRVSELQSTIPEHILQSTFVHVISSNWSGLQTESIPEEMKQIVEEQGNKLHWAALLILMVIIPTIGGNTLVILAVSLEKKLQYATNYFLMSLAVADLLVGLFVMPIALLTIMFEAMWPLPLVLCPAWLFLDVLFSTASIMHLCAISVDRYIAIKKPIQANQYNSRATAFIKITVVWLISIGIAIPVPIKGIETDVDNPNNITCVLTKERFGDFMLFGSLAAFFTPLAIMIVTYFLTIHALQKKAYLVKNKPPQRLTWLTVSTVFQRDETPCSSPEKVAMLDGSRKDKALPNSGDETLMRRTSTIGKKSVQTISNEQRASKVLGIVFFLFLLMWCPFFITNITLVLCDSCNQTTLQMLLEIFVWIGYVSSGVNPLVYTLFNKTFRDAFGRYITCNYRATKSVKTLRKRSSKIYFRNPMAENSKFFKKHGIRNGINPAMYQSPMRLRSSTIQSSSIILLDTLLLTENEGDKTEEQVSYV
Procedure, shortened: (§2)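 Flp-In-293 cells stably expressing human 5-HT2A, 5-HT2B or 5-HT2C-INI; grown 24–48 h in DMEM/10% dialyzed FBS, plated on poly-L-Lys at 12000 cells/well in 1% dialyzed FBS for 24 h. Loaded 1 h at 37 °C with calcium dye in HBSS, 20 mM Hepes pH 7.40, 2.5 mM probenecid.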

[3] = target: T2, 5-hydroxytryptamine receptor 2B; assay: Agonist activity at human 5-HT2B receptor expressed in HEK293 cells assessed as calcium flux by FLIPR assay; type: functional, cell-based
[4] = target: T3, 5-hydroxytryptamine receptor 2C (Homo sapiens) (UniProt P28335); assay: Agonist activity at human 5-HT2C receptor expressed in HEK293 cells assessed as calcium flux by FLIPR assay relative to 5-HT; type: functional, cell-based; procedure, shortened: as §2
T3 sequence (whole entry): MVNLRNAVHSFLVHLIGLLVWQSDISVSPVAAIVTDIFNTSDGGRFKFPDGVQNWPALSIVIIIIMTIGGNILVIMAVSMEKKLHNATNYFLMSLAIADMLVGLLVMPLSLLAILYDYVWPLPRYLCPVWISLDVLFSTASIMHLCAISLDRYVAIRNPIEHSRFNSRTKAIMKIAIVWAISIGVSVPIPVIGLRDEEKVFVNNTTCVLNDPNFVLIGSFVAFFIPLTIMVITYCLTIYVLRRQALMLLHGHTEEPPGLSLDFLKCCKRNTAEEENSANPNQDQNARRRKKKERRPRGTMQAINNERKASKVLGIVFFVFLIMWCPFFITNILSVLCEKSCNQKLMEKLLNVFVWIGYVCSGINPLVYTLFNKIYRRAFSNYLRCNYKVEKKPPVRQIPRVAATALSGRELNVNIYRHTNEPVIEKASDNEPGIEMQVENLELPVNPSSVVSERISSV

[5] = target: T4, 5-hydroxytryptamine receptor 2C (Homo sapiens, UniProt P28335); assay: Agonist activity at human 5-HT2C receptor expressed in HEK293 cells assessed as calcium flux by FLIPR assay; type: functional, cell-based
T4 sequence (P28335 whole entry): T3 sequence (whole entry)

Salmonella typhimurium [6] = assay: Mutagenic activity in Salmonella typhimurium TA100 at 10 to 100 uM by ames test; type: toxicity, organism-based; conditions: salmonella enterica subsp. enterica serovar typhimurium
Procedure, shortened: (§3)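 Ames fluctuation test in Salmonella strains TA98, TA100, TA1535 and TA1537, with and without S9, at 10, 50 and 100 µM; scored negative or positive.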

Liver microsome = assay: Metabolic stability in human liver microsomes; type: ADME
Procedure, shortened: (§4)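 Incubation with human or CD-1 mouse liver microsomes for 1 h; stability expressed as % parent compound remaining.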

Salmonella typhimurium [7] = assay: Mutagenic activity in Salmonella typhimurium TA1535 at 10 to 100 uM by ames test; type: toxicity, organism-based; conditions: salmonella enterica subsp. enterica serovar typhimurium; procedure, shortened: as §3
Salmonella typhimurium [8] = assay: Mutagenic activity in Salmonella typhimurium TA1537 at 10 to 100 uM by ames test in presence of S9 mixture; type: toxicity, organism-based; conditions: salmonella enterica subsp. enterica serovar typhimurium; procedure, shortened: as §3
Salmonella typhimurium [9] = assay: Mutagenic activity in Salmonella typhimurium TA1535 at 10 to 100 uM by ames test in presence of S9 mixture; type: toxicity, organism-based; conditions: salmonella enterica subsp. enterica serovar typhimurium; procedure, shortened: as §3
Salmonella typhimurium [10] = assay: Mutagenic activity in Salmonella typhimurium TA1537 at 10 to 100 uM by ames test; type: toxicity, organism-based; conditions: salmonella enterica subsp. enterica serovar typhimurium; procedure, shortened: as §3
[11] = Plasma protein binding in human at 10 uM; type: ADME, cell-free
Procedure, shortened: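 Human plasma protein binding determined at 10 µM compound, expressed as % bound.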

Liver = assay: Metabolic stability in mouse liver microsomes; type: ADME; procedure, shortened: as §4
[12] = Permeability from basolateral to apical side in human Caco2 cells at pH 7.4; type: ADME, cell-based; conditions: caco-2, pH 7.4
Procedure, shortened: (§5)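 Caco-2 monolayer permeability measured A–B and B–A in pH 7.4 buffer, reported as ×10−6 cm/s; A–B/B–A ratio derived from these.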

Salmonella typhimurium [13] = assay: Mutagenic activity in Salmonella typhimurium TA100 at 10 to 100 uM by ames test in presence of S9 mixture; type: toxicity, organism-based; conditions: salmonella enterica subsp. enterica serovar typhimurium; procedure, shortened: as §3
[14] = Permeability from apical to basolateral side in human Caco2 cells at pH 7.4; type: ADME, cell-based; conditions: caco-2, pH 7.4; procedure, shortened: as §5
Salmonella typhimurium [15] = assay: Mutagenic activity in Salmonella typhimurium TA98 at 10 to 100 uM by ames test in presence of S9 mixture; type: toxicity, organism-based; conditions: salmonella enterica subsp. enterica serovar typhimurium; procedure, shortened: as §3
[16] = target: Voltage-gated inwardly rectifying potassium channel KCNH2 (Homo sapiens, UniProt Q12809); assay: Inhibition of human ERG channel expressed in CHO cells by patch clamp method; type: cell-based
Chain of Voltage-gated inwardly rectifying potassium channel KCNH2 (Q12809 whole entry): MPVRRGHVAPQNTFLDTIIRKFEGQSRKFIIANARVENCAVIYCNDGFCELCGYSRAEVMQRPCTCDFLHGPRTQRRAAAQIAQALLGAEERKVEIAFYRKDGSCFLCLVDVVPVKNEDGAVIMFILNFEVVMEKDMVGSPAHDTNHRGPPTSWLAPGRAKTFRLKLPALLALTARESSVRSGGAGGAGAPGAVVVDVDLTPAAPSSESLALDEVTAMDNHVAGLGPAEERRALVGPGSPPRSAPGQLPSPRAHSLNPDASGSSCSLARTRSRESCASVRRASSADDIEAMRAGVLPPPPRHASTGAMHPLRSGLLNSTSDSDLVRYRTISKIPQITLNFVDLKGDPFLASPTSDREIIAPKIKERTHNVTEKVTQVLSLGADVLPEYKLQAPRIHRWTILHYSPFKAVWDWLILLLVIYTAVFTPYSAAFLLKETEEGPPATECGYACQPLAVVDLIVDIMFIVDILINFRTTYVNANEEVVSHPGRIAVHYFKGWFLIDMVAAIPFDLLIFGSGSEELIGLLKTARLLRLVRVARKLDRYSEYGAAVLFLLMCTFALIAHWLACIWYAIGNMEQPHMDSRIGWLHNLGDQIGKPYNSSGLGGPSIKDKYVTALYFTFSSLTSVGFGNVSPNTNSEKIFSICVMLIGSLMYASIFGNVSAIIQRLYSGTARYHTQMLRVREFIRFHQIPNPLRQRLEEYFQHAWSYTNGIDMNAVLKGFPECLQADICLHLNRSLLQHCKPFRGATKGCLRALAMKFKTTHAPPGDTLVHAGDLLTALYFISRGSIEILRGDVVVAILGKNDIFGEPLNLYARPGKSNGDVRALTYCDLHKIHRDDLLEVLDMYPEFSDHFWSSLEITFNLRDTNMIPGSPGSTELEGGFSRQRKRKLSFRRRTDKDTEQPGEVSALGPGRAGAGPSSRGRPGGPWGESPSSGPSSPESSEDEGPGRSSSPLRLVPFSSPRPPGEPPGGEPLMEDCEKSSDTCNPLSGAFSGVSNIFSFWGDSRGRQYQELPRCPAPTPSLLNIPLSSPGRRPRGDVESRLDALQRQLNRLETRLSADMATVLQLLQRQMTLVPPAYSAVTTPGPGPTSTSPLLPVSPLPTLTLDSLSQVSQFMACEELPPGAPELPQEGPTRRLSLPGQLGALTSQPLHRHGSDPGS

Salmonella typhimurium [17] = assay: Mutagenic activity in Salmonella typhimurium TA98 at 10 to 100 uM by ames test; type: toxicity, organism-based; conditions: salmonella enterica subsp. enterica serovar typhimurium; procedure, shortened: as §3
[18] = target: T2, 5-hydroxytryptamine receptor 2B; assay: Agonist activity at 5HT2B receptor (unknown origin) relative to control; procedure, shortened: as §2
[19] = target: T1, 5-hydroxytryptamine receptor 2A; assay: Agonist activity at human 5-HT2A receptor expressed in HEK293 cells assessed as calcium flux by FLIPR assay; type: functional, cell-based
[20] = target: T2, 5-hydroxytryptamine receptor 2B; assay: Agonist activity at human 5-HT2B receptor expressed in HEK293 cells assessed as calcium flux at 10 uM by FLIPR assay; type: functional, cell-based; procedure, shortened: as §1
[21] = target: T1, 5-hydroxytryptamine receptor 2A; assay: Agonist activity at human 5-HT2A receptor expressed in HEK293 cells assessed as calcium flux by FLIPR assay relative to 5-HT; type: functional, cell-based; procedure, shortened: as §2
[22] = target: T3, 5-hydroxytryptamine receptor 2C (Homo sapiens); assay: Agonist activity at human 5-HT2C receptor expressed in HEK293 cells assessed as calcium flux at 10 uM by FLIPR assay; type: functional, cell-based; procedure, shortened: as §1

T1 sequence (P28223 whole entry): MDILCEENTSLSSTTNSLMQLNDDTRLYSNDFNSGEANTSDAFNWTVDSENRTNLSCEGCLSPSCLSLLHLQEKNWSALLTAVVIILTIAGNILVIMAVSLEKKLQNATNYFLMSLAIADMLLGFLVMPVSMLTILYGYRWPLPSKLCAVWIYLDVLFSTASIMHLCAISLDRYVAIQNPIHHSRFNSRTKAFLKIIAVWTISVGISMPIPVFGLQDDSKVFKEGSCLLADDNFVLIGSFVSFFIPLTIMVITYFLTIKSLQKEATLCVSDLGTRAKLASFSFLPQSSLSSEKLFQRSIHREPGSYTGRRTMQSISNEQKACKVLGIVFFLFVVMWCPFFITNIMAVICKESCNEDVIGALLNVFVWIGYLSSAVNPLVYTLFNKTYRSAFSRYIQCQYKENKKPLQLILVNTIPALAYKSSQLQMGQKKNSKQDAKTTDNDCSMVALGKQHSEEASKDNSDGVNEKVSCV

Structure (SMILES)	Activity [1]	Emax [2] [%]	pEC50 [3]	Emax [4] [%]	pEC50 [5]	other results
C#CCOc1ccc(Cl)cc1[C@@H]1C[C@H]1CN	inactive	30	5.36	71	6.44	–
C=CCOc1ccc(Cl)cc1[C@@H]1C[C@H]1CN	inactive	28	5.37	42	6.13	–
C=CCOc1ccc(Cl)cc1[C@H]1C[C@@H]1CN.O=C(O)C(F)(F)F	inactive	32	5.66	80	7.22	Activity (Salmonella typhimurium [6]): Non-toxic; Stability (Liver microsome): 52%; Activity (Salmonella typhimurium [7]): Non-toxic; Activity (Salmonella typhimurium [8]): Non-toxic; Activity (Salmonella typhimurium [9]): Non-toxic; Activity (Salmonella typhimurium [10]): Non-toxic; PPB [11]: 75%; Stability (Liver): 60%; permeability [12]: 9.8 ×10⁻⁶ cm/s; Activity (Salmonella typhimurium [13]): Non-toxic; permeability [14]: 35.6 ×10⁻⁶ cm/s; Activity (Salmonella typhimurium [15]): Non-toxic; pIC50 [16]: 6.57; Activity (Salmonella typhimurium [17]): Non-toxic
CCCOc1ccc(Cl)cc1[C@@H]1C[C@H]1CN	inactive	21	5.52	31	5.91	–
c1cc2c3c(c1)[C@H]1CCC[C@H]1N3CCNC2	–	–	–	–	–	Emax [18]: 40%
C=C(F)COc1ccc(F)cc1[C@H]1C[C@@H]1CN	–	–	–	91	7.66	pEC50 [19]: 5.78; Activity [20]: inactive
C#CCOc1ccc(Cl)cc1[C@H]1C[C@@H]1CN	–	29	5.34	65	7.20	pEC50 [19]: 6.00; Emax [21]: 21%
CCOc1ccc(Cl)cc1[C@H]1C[C@@H]1CN	–	45	7.07	91	7.89	pEC50 [19]: 5.92; Emax [21]: 49%
COCCOc1ccc(Cl)cc1[C@H]1C[C@@H]1CN	inactive	–	–	8	6.74	Activity [20]: inactive
NC[C@H]1C[C@@H]1c1cc(Cl)ccc1OCC(F)F	–	27	6.08	81	7.04	pEC50 [19]: 5.74; Emax [21]: 31%
C[C@H]1CNCCc2ccc(Cl)cc21	–	–	–	–	–	Emax [21]: 68%
CC(C)Oc1ccc(Cl)cc1[C@H]1C[C@@H]1CN	–	–	6.00	–	7.04	pEC50 [19]: 5.40
NC[C@@H]1C[C@H]1c1cc(F)ccc1OCCF	–	–	–	77	6.29	pEC50 [19]: 5.52; Activity [20]: inactive; Emax [21]: 20%
C=C(C)COc1ccc(Cl)cc1[C@@H]1C[C@H]1CN	inactive	39	5.22	–	–	Activity [22]: inactive
NC[C@H]1C[C@@H]1c1cc(Cl)ccc1OCC1CC1	inactive	20	5.30	75	6.60	–
CSCCOc1ccc(Cl)cc1[C@@H]1C[C@H]1CN	inactive	–	–	11	5.75	Activity [20]: inactive
C=C(C)COc1ccc(Cl)cc1[C@H]1C[C@@H]1CN	–	32	6.37	90	6.67	pEC50 [19]: 6.04; Emax [21]: 26%

Structure (SMILES)	Activity [1]	Emax [2] [%]	pEC50 [3]	Emax [4] [%]	pEC50 [5]	other results
c1cc2c3c(c1)[C@H]1CCC[C@H]1CN3CCNC2	–	–	–	–	–	Emax [18]: 50%
CC(C)Oc1ccc(Cl)cc1[C@@H]1C[C@H]1CN	–	–	5.25	–	5.61	–
C=CCOc1ccc(F)cc1[C@@H]1C[C@H]1CN	–	–	–	87	6.80	pEC50 [19]: 6.16; Activity [20]: inactive; Emax [21]: 56%
C=C(F)COc1ccc(F)cc1[C@@H]1C[C@H]1CN	inactive	–	–	62	6.01	Activity [20]: inactive
CCOc1ccc(Cl)cc1[C@@H]1C[C@H]1CN	inactive	26	5.64	72	6.19	–
NC[C@@H]1C[C@H]1c1cc(Cl)ccc1OCC(F)F	–	30	5.83	64	6.04	pEC50 [19]: 5.88; Emax [21]: 43%
CCCCOc1ccc(Cl)cc1[C@@H]1C[C@H]1CN	–	–	–	50	6.17	Activity [20]: inactive
NC[C@@H]1C[C@H]1c1cc(Cl)ccc1OCC1CC1	inactive	32	5.52	51	5.97	–
CCCOc1ccc(F)cc1[C@H]1C[C@@H]1CN	–	33	5.70	88	7.96	pEC50 [19]: 5.99; Emax [21]: 15%
NC[C@H]1C[C@@H]1c1cc(Cl)ccc1OCCCF	inactive	22	5.31	60	6.69	–
NC[C@@H]1C[C@H]1c1cc(Cl)ccc1OCCF	inactive	31	5.34	59	5.95	–
COCCOc1ccc(Cl)cc1[C@@H]1C[C@H]1CN	inactive	32	5.28	45	6.18	–
C=C(F)COc1ccc(Cl)cc1[C@@H]1C[C@H]1CN	inactive	33	5.16	–	–	Activity [22]: inactive
NC[C@@H]1C[C@H]1c1cc(Cl)ccc1OCCCF	inactive	22	5.21	24	5.90	–
CSCCOc1ccc(Cl)cc1[C@H]1C[C@@H]1CN	inactive	–	–	24	6.61	Activity [20]: inactive
CCCOc1ccc(F)cc1[C@@H]1C[C@H]1CN	inactive	11	6.13	80	6.53	–
CCCCOc1ccc(Cl)cc1[C@H]1C[C@@H]1CN	–	–	–	33	6.54	Activity [20]: inactive
